Results published in ChEMBL document CHEMBL5247578, “Effective synthesis of benzimidazoles-imidazo[1,2-a]pyrazine conjugates: A comparative study of mono-and bis-benzimidazoles for antitumor activity” (Eur J Med Chem, 2019).

Columns and labels:
[1] = n-Octanol/phosphate buffer partition coefficient, logP of the compound at pH 7.4 incubated for 85 mins by shake-flask method; assay type: physicochemical
Procedure, shortened: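 Octanol–water partition by shake-flask: n-octanol with 0.15 M phosphate buffer pH 7.4 at 10:1 volumes. Buffer-phase absorbance read before mixing, then shaken 50 min and centrifuged at 2500 rpm for 35 min. Buffer absorbance read again; P = (Ai−Af)/Af × Vw/Vo.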

MDA-MB-468 = assay: Antiproliferative activity against human MDA-MB-468 cells assessed as cell growth inhibition at 10 uM incubated for 48 hrs by sulforhodamine B assay relative to control; assay type: functional
Procedure, shortened: (§1)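 NCI-60 single-dose screen at 10^-5 M. Cells grown in RPMI 1640 with 5% FBS and 2 mM L-glutamine, plated at 5,000–40,000 cells/well, and preincubated 24 h. Drug (DMSO stock) added and incubated 48 h at 37 °C, 5% CO2. Adherent cells fixed with cold TCA, stained with 0.4% SRB in 1% acetic acid, dye solubilized in 10 mM trizma base, A515 read. Percent growth taken against time-zero and untreated control.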

T47D = assay: Antiproliferative activity against human T47D cells assessed as cell growth inhibition at 10 uM incubated for 48 hrs by sulforhodamine B assay relative to control; assay type: functional; procedure, shortened: as §1
Hs-578T = assay: Antiproliferative activity against human Hs-578T cells assessed as cell growth inhibition at 10 uM incubated for 48 hrs by sulforhodamine B assay relative to control; assay type: functional; procedure, shortened: as §1
DU-145 = assay: Antiproliferative activity against human DU-145 cells assessed as cell growth inhibition at 10 uM incubated for 48 hrs by sulforhodamine B assay relative to control; assay type: functional
Procedure, shortened: (§2)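 NCI-60 one-dose prescreen at 10^-5 M. Cells grown in RPMI 1640 with 5% FBS and 2 mM glutamine, preincubated 24 h, then exposed 48 h at 37 °C. Adherent lines TCA-fixed, SRB-stained, A515 read. Growth percent relative to time-zero and control; negative values mean cell kill.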

PC-3 = assay: Antiproliferative activity against human PC-3 cells assessed as cell growth inhibition at 10 uM incubated for 48 hrs by sulforhodamine B assay relative to control; assay type: functional; procedure, shortened: as §1
RXF 393 = assay: Antiproliferative activity against human RXF 393 cells assessed as cell growth inhibition at 10 uM incubated for 48 hrs by sulforhodamine B assay relative to control; assay type: functional; procedure, shortened: as §1
ACHN = assay: Antiproliferative activity against human ACHN cells assessed as cell growth inhibition at 10 uM incubated for 48 hrs by sulforhodamine B assay relative to control; assay type: functional
Procedure, shortened: (§3)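 Single-dose NCI-60 prescreen at 10^-5 M. Cells in RPMI 1640 with 5% FBS and 2 mM L-glutamine, seeded 5,000–40,000 cells/well with 24 h preincubation, then drug exposure for 48 h at 37 °C under 5% CO2. Growth read by SRB staining of TCA-fixed cells at 515 nm against time-zero and untreated controls. Negative growth values denote cell kill.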

A498 = assay: Antiproliferative activity against human A498 cells assessed as cell growth inhibition at 10 uM incubated for 48 hrs by sulforhodamine B assay relative to control; assay type: functional; procedure, shortened: as §3
OVCAR-8 = assay: Antiproliferative activity against human OVCAR-8 cells assessed as cell growth inhibition at 10 uM incubated for 48 hrs by sulforhodamine B assay relative to control; assay type: functional; procedure, shortened: as §1
OVCAR-5 = assay: Antiproliferative activity against human OVCAR-5 cells assessed as cell growth inhibition at 10 uM incubated for 48 hrs by sulforhodamine B assay relative to control; assay type: functional; procedure, shortened: as §1
OVCAR-3 = assay: Antiproliferative activity against human OVCAR-3 cells assessed as cell growth inhibition at 10 uM incubated for 48 hrs by sulforhodamine B assay relative to control; assay type: functional; procedure, shortened: as §1
UACC-62 = assay: Antiproliferative activity against human UACC-62 cells assessed as cell growth inhibition at 10 uM incubated for 48 hrs by sulforhodamine B assay relative to control; assay type: functional; procedure, shortened: as §1
SK-MEL-2 = assay: Antiproliferative activity against human SK-MEL-2 cells assessed as cell growth inhibition at 10 uM incubated for 48 hrs by sulforhodamine B assay relative to control; assay type: functional; procedure, shortened: as §1
M14 = assay: Antiproliferative activity against human M14 cells assessed as cell growth inhibition at 10 uM incubated for 48 hrs by sulforhodamine B assay relative to control; assay type: functional; procedure, shortened: as §1
LOX IMVI = assay: Antiproliferative activity against human LOX IMVI cells assessed as cell growth inhibition at 10 uM incubated for 48 hrs by sulforhodamine B assay relative to control; assay type: functional; procedure, shortened: as §1
U-251 = assay: Antiproliferative activity against human U-251 cells assessed as cell growth inhibition at 10 uM incubated for 48 hrs by sulforhodamine B assay relative to control; assay type: functional; procedure, shortened: as §1
SNB-75 = assay: Antiproliferative activity against human SNB-75 cells assessed as cell growth inhibition at 10 uM incubated for 48 hrs by sulforhodamine B assay relative to control; assay type: functional; procedure, shortened: as §1
SF-268 = assay: Antiproliferative activity against human SF-268 cells assessed as cell growth inhibition at 10 uM incubated for 48 hrs by sulforhodamine B assay relative to control; assay type: functional; procedure, shortened: as §1
SW-620 = assay: Antiproliferative activity against human SW620 cells assessed as cell growth inhibition at 10 uM incubated for 48 hrs by sulforhodamine B assay relative to control; assay type: functional; procedure, shortened: as §1
KM12 = assay: Antiproliferative activity against human KM12 cells assessed as cell growth inhibition at 10 uM incubated for 48 hrs by sulforhodamine B assay relative to control; assay type: functional; procedure, shortened: as §1
HT-29 = assay: Antiproliferative activity against human HT-29 cells assessed as cell growth inhibition at 10 uM incubated for 48 hrs by sulforhodamine B assay relative to control; assay type: functional; procedure, shortened: as §1
HCT-116 = assay: Antiproliferative activity against human HCT-116 cells assessed as cell growth inhibition at 10 uM incubated for 48 hrs by sulforhodamine B assay relative to control; assay type: functional; procedure, shortened: as §2
NCI-H522 = assay: Antiproliferative activity against human NCI-H522 cells assessed as cell growth inhibition at 10 uM incubated for 48 hrs by sulforhodamine B assay relative to control; assay type: functional; procedure, shortened: as §1
NCI-H460 = assay: Antiproliferative activity against human NCI-H460 cells assessed as cell growth inhibition at 10 uM incubated for 48 hrs by sulforhodamine B assay relative to control; assay type: functional; procedure, shortened: as §1
EKVX = assay: Antiproliferative activity against human EKVX cells assessed as cell growth inhibition at 10 uM incubated for 48 hrs by sulforhodamine B assay relative to control; assay type: functional; procedure, shortened: as §2
A549 = assay: Antiproliferative activity against human A549 cells assessed as cell growth inhibition at 10 uM incubated for 48 hrs by sulforhodamine B assay relative to control; assay type: functional; procedure, shortened: as §3
SR = assay: Antiproliferative activity against human SR cells assessed as cell growth inhibition at 10 uM incubated for 48 hrs by sulforhodamine B assay relative to control; assay type: functional; procedure, shortened: as §1
RPMI-8226 = assay: Antiproliferative activity against human RPMI-8226 cells assessed as cell growth inhibition at 10 uM incubated for 48 hrs by sulforhodamine B assay relative to control; assay type: functional; procedure, shortened: as §1
HL-60 = assay: Antiproliferative activity against human HL-60 cells assessed as cell growth inhibition at 10 uM incubated for 48 hrs by sulforhodamine B assay relative to control; assay type: functional; procedure, shortened: as §2
CCRF-CEM = assay: Antiproliferative activity against human CCRF-CEM cells assessed as cell growth inhibition at 10 uM incubated for 48 hrs by sulforhodamine B assay relative to control; assay type: functional; procedure, shortened: as §3

SMILES | logD at 1.417 h [1] | inhibition at 10 µM (MDA-MB-468) [%] | inhibition at 10 µM (T47D) [%] | inhibition at 10 µM (Hs-578T) [%] | inhibition at 10 µM (DU-145) [%] | inhibition at 10 µM (PC-3) [%] | inhibition at 10 µM (RXF 393) [%] | inhibition at 10 µM (ACHN) [%] | inhibition at 10 µM (A498) [%] | inhibition at 10 µM (OVCAR-8) [%] | inhibition at 10 µM (OVCAR-5) [%] | inhibition at 10 µM (OVCAR-3) [%] | inhibition at 10 µM (UACC-62) [%] | inhibition at 10 µM (SK-MEL-2) [%] | inhibition at 10 µM (M14) [%] | inhibition at 10 µM (LOX IMVI) [%] | inhibition at 10 µM (U-251) [%] | inhibition at 10 µM (SNB-75) [%] | inhibition at 10 µM (SF-268) [%] | inhibition at 10 µM (SW-620) [%] | also measured
COc1ccc(-c2cn3ccnc3c(-c3ccc4ncn(C5CCCCC5)c4c3)n2)cc1 | 1.41 | 97.4 | -8.6 | 80 | 81.8 | 95.2 | -8.48 | 61 | -12.3 | 71.2 | 58.8 | -26.5 | 65.2 | 94.3 | 89.2 | 69.6 | 80.9 | -26.3 | 49.9 | 77.8 | inhibition at 10 µM (KM12): 83.2%; inhibition at 10 µM (HT-29): 92.5%; inhibition at 10 µM (HCT-116): 91.3%; inhibition at 10 µM (NCI-H522): -20.9%; inhibition at 10 µM (NCI-H460): 91.1%; inhibition at 10 µM (EKVX): 56.6%; inhibition at 10 µM (A549): 68.6%; inhibition at 10 µM (SR): 91.7%; inhibition at 10 µM (RPMI-8226): 95.6%; inhibition at 10 µM (HL-60): 98.6%; inhibition at 10 µM (CCRF-CEM): 93.3%
c1cn2cc(-c3ccc4ncn(C5CCCCC5)c4c3)nc(-c3ccc4ncn(C5CCCCC5)c4c3)c2n1 | 1.19 | 31.4 | 54.9 | 43.3 | 46.3 | 64.2 | 16.8 | 45.1 | 26.2 | 59.5 | 7.18 | 40.4 | 51.9 | 31.7 | 40.6 | 67 | 69 | 25.4 | 41.7 | 35.6 | inhibition at 10 µM (KM12): 63.5%; inhibition at 10 µM (HT-29): 71.9%; inhibition at 10 µM (HCT-116): 80.2%; inhibition at 10 µM (NCI-H522): 49.4%; inhibition at 10 µM (NCI-H460): 53%; inhibition at 10 µM (EKVX): 30.8%; inhibition at 10 µM (A549): 57.6%; inhibition at 10 µM (SR): 71.8%; inhibition at 10 µM (RPMI-8226): 89.1%; inhibition at 10 µM (HL-60): 51%; inhibition at 10 µM (CCRF-CEM): 78.5%
